Results from different studies.
Compare with care: the assays were run in different laboratories. pIC50: −log10 of the molar value.
Cell line: HepG2
Effect on: cell growth or viability

For `CC1=CC(=O)c2ccccc2C1=O`, the pIC50 was 5.03 (MTT).
`O=C1CS/C(=N\c2ccccc2Cl)N1c1nnc(-c2ccc(C(F)(F)F)cc2/N=C2\SCC(=O)N2c2ccccc2Cl)s1` gave a pIC50 of 4.26 (MTT).
`CC(=O)OC[C@H]1O[C@@H](n2cc(Cn3c(C(C)=O)nc4ccccc43)nn2)[C@H](OC(C)=O)[C@@H](OC(C)=O)[C@H]1OC(C)=O` gave a pIC50 of 5.49 (LDH; 48 h).
With `COc1ccc(N(Cc2nc(-c3ccc(F)cc3)cs2)C(=O)CCCCCC(=O)NO)cc1` the pIC50 was 6.01 (MTT; 72 h).
`O=C(O)c1nn(Cc2ccc(Cl)cc2Cl)c2ccccc12` has a pIC50 of 4.13 (48 h).
`CC(C)[C@@H](C)NC(=O)c1cc(-c2cc3ccccc3n2C)cc(C(=O)NCCc2ccccn2)n1` has a pIC50 of 4.90 (CCK-8).
`CCCNC(=S)N/N=C/c1cccc2cc3ccccc3nc12` gave a pIC50 of less than 4.30 (MTT; 48 h).
For `CC(=O)c1nc2ccccc2n1Cc1cn([C@@H]2OC[C@@H](O)[C@H](O)[C@H]2O)nn1`, the pIC50 was 5.81 (LDH; 48 h).
`C#CCNC(=O)c1c(-c2ccc(OC)cc2)oc2ccc(O)c(CN3CCCCC3)c12` gave a pIC50 of 4.27 (resazurin; 18 h).
`c1ccc(Cn2nc(-c3nc(-c4ccccc4)n[nH]3)c3ccccc32)cc1` gave a pIC50 of 4.22 (48 h).
For `CCN(CC)CCNC(=O)c1c(C)[nH]c(/C=C2\C(=O)Nc3ccc(F)cc32)c1C`, the pIC50 was 5.87 (SRB).
The pIC50 of `COc1cccc2c1C(=O)c1c(O)c3c(c(O)c1C2=O)C[C@@](O)(C(=O)CO)C[C@@H]3O[C@H]1C[C@H](N)[C@H](O)[C@H](C)O1` is reported as 6.34 (MTT).
`Cc1cccc([N+](=O)[O-])c1N=C1SCC(=O)N1c1nnc(-c2ccc(C(F)(F)F)cc2N=C2SCC(=O)N2c2c(C)cccc2[N+](=O)[O-])s1` gave a pIC50 of 4.30 (MTT).
`COc1cccc2c1C(=O)c1c(O)c3c(c(O)c1C2=O)C[C@@](O)(C(=O)CO)C[C@@H]3O[C@H]1C[C@H](N)[C@H](O)[C@H](C)O1` gave a pIC50 of 6.32 (MTT; 75 h).
With `CSc1ccccc1-c1ccc(C(N)=O)c2[nH]c3c(c12)CC(N)CC3` (centres unmarked) the pIC50 was 6.82.
For `O=C1CS/C(=N\c2cc(C(F)(F)F)ccc2-c2nnc(N3C(=O)CS/C3=N\c3cc(O)cc(Br)c3)s2)N1c1cc(O)cc(Br)c1`, the pIC50 was 4.15 (MTT).
The pIC50 of `FC(F)(F)CN1CC(n2cc(Oc3ccn4nc(Cl)cc4n3)cn2)C1` is reported as less than 3.29.
With `Fc1ccc2c(-c3nnc(Cc4ccccc4)[nH]3)nn(Cc3ccc(Cl)cc3Cl)c2c1` the pIC50 was 4.67 (48 h).
`CC(=O)O[C@@H]1[C@@H](OC(C)=O)[C@H](OC(C)=O)CO[C@H]1n1cc(Cn2c(C(=O)/C=C/c3ccc(F)cc3)nc3ccccc32)nn1` gave a pIC50 of 5.78 (LDH; 48 h).
`COc1cccc(NC(=S)N/N=C/c2cccc3cc4ccccc4nc23)c1` has a pIC50 of less than 4.30 (MTT; 48 h).
With `O=C1CS/C(=N\c2cc(C(F)(F)F)ccc2-c2nnc(N3C(=O)CS/C3=N\c3cccc(Cl)c3)s2)N1c1cccc(Cl)c1` the pIC50 was 4.24 (MTT).
`CN1CCC(NC2CCc3[nH]c4c(C(N)=O)ccc(-c5ccccc5Cl)c4c3C2)CC1` (centres unmarked) gave a pIC50 of 7.69 (96 h).
`NC(=O)c1cnc(NCCc2ccc(O)c(Cl)c2)nc1NCc1ccccc1` has a pIC50 of 5.86 (CCK-8; 48 h).
The pIC50 of `Fc1ccc2c(-c3ncc(-c4ccccc4)o3)nn(Cc3ccccc3)c2c1` is reported as 4.40 (48 h).
For `COc1ccc(N(Cc2csc(-c3ccc(Br)cc3)n2)C(=O)CCCCCC(=O)NO)cc1`, the pIC50 was 6.24 (MTT; 72 h).
The pIC50 of `c1ccc(-c2noc(-c3nn(Cc4ccncc4)c4ccccc34)n2)cc1` is reported as 4.48 (48 h).
With `C#CCn1c(C2CC(c3ccc(F)cc3)=NN2C(C)=O)nc2ccccc21` (centres unmarked) the pIC50 was 5.49 (LDH; 48 h).
`CNC(=S)N/N=C/c1cccc2cc3ccccc3nc12` gave a pIC50 of 4.38 (MTT; 48 h).
For `COc1ccc(-c2oc3ccc(O)c(CN4CCCCC4)c3c2C(=O)NCc2cn(Cc3ccccc3)nn2)cc1`, the pIC50 was 3.94 (resazurin; 18 h).
The pIC50 of `COc1ccc(N=C2SCC(=O)N2c2nnc(-c3ccc(C(F)(F)F)cc3N=C3SCC(=O)N3c3ccc(OC)cc3)s2)cc1` is reported as 4.15 (MTT).
For `COc1ccc(C[C@H](N)C(=O)N[C@H]2[C@@H](O)[C@H](n3cnc4c(N(C)C)ncnc43)O[C@@H]2CO)cc1`, the pIC50 was 5.90 (resazurin; 72 h).
`COc1cccc2c1C(=O)c1c(O)c3c(c(O)c1C2=O)C[C@@](O)(C(=O)CO)C[C@@H]3O[C@H]1C[C@H](N)[C@H](O)[C@H](C)O1` has a pIC50 of 7.22.
With `c1ccc(Oc2ccc(Nc3c4c(nc5ccccc35)CCC4)cc2)cc1` the pIC50 was 5.02 (resazurin; 72 h).
For `CC(C)CNC(=S)N/N=C/c1cccc2cc3ccccc3nc12`, the pIC50 was less than 4.30 (MTT; 48 h).
`O=C1CS/C(=N\c2ccccc2O)N1c1nnc(-c2ccc(C(F)(F)F)cc2/N=C2\SCC(=O)N2c2ccccc2O)s1` gave a pIC50 of 4.51 (MTT).
`COc1ccc2c(-c3nc(-c4ccccc4)no3)nn(Cc3ccncc3)c2c1` gave a pIC50 of 4.17 (48 h).
`N=C(CC(O)c1cc2c(F)cc(F)cc2c2cc(C(F)(F)F)ccc12)Nc1ccc(F)c(F)c1` (centres unmarked) has a pIC50 of 5.11 (neutral red; 24 h).
With `Clc1ccc(Cn2nc(-c3ncc(-c4ccccc4)s3)c3ccccc32)c(Cl)c1` the pIC50 was 3.89 (48 h).
The pIC50 of `CC(=O)OC[C@H]1O[C@@H](n2cc(Cn3c(C(=O)/C=C/c4ccc(F)cc4)nc4ccccc43)nn2)[C@H](OC(C)=O)[C@@H](OC(C)=O)[C@H]1OC(C)=O` is reported as 5.79 (LDH; 48 h).
`Cc1noc(-c2nn(Cc3ccc(Cl)cc3Cl)c3ccccc23)n1` gave a pIC50 of 4.29 (48 h).
With `COc1cccc(N=C2SCC(=O)N2c2nnc(-c3ccc(C(F)(F)F)cc3N=C3SCC(=O)N3c3cccc(OC)c3)s2)c1` the pIC50 was 4.10 (MTT).
